Test results reported in ChEMBL document CHEMBL1153602, “Photochemical electrocyclisation of 3-vinylindoles to pyrido[2,3-a]-, pyrido[4,3-a]- and thieno[2,3-a]-carbazoles: design, synthesis, DNA binding and antitumor cell cytotoxicity” (2009).
Calls of active or inactive are those of the source. No cut-off for these calls is given here.

How the values were obtained:
[1] = system: HT-29; experiment: Cell cycle arrest in human HT-29 cells assessed as accumulation at S phase at 10 uM after 24 hrs using PI staining by flow cytometry; assay type: functional
In short: (§1)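 HT-29 cells, 3×10^5 per sample in exponential growth, were exposed to graded drug concentrations for 24 h. Cells were then trypsinised, fixed in 70% ethanol and stained 30 min in the dark with propidium iodide (50 µg/ml) plus RNase (100 µg/ml). DNA content was measured by flow cytometry, quantifying cell-cycle phases and the sub-G1 fraction.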

[2] = system: HT-29; experiment: Cell cycle arrest in human HT-29 cells assessed as accumulation at G2/M phase at 25 uM after 24 hrs using PI staining by flow cytometry; assay type: functional, cell-based; in short: as §1
[3] = system: UO-31; experiment: Growth inhibition of human UO31 cells after 48 hrs by sulforhodamine B protein assay; assay type: functional; conditions: UO-31, 48 h
In short: (§2)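 NCI 60-cell-line screen. Dose–response used at least five concentrations in 10-fold dilutions with 48 h continuous drug exposure. Growth was estimated by sulforhodamine B protein staining. GI50 is the molar concentration giving 50% growth inhibition versus control.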

[4] = system: HT-29; experiment: Growth inhibition of human HT-29 cells after 48 hrs by sulforhodamine B protein assay; assay type: functional; conditions: HT-29, 48 h; in short: as §2
[5] = system: SK-MEL-5; experiment: Growth inhibition of human SK-MEL-5 cells after 48 hrs by sulforhodamine B protein assay; assay type: functional; conditions: SK-MEL-5, 48 h; in short: as §2
[6] = system: SW-620; experiment: Growth inhibition of human SW620 cells after 48 hrs by sulforhodamine B protein assay; assay type: functional; conditions: SW-620, 48 h; in short: as §2
[7] = system: HT-29; experiment: Growth inhibition of human HT-29 cells by MTS assay; assay type: functional
In short: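 HT-29 cells, 3×10^3 per well, were seeded 24 h before treatment with compound at 1 nM–100 µM, run as 3 series of duplicate or triplicate points. After 72 h at 37 °C, MTS tetrazolium was added for 2 h and absorbance read at 492 nm. GC50 is the concentration halving cell number versus untreated control wells.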

[8] = system: Calf thymus DNA; experiment: Binding affinity to calf thymus DNA assessed as change in melting temperature at a compound to DNA molar ratio of 0.1 by UV-vis spectroscopy; assay type: nucleic-acid assay; conditions: Bos taurus
In short: (§3)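 UV absorbance of DNA at 260 nm recorded every minute from 20 to 100 °C, ramping 1 °C/min in a thermostated quartz cell. Tm is taken as the midpoint of the hyperchromic transition. ΔTm = Tm(DNA+drug) − Tm(DNA alone). Calf-thymus DNA or poly(dAdT)2 was used at DNA/drug ratios from 0.1 to 1.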

[9] = system: Calf thymus DNA; experiment: Binding affinity to calf thymus DNA assessed as change in melting temperature at a compound to DNA molar ratio of 0.25 by UV-vis spectroscopy; assay type: nucleic-acid assay; conditions: Bos taurus; in short: as §3
[10] = system: Calf thymus DNA; experiment: Binding affinity to calf thymus DNA assessed as change in melting temperature at a compound to DNA molar ratio of 0.5 by UV-vis spectroscopy; assay type: nucleic-acid assay; conditions: Bos taurus; in short: as §3
[11] = system: Calf thymus DNA; experiment: Binding affinity to calf thymus DNA assessed as change in melting temperature at a compound to DNA molar ratio of 1 by UV-vis spectroscopy; assay type: nucleic-acid assay; conditions: Bos taurus; in short: as §3
[12] = system: Nucleic Acid; experiment: Binding affinity to poly(dA).poly(dT) duplex DNA assessed as change in thermal melting temperature at compound to DNA ratio of 0.1 by UV-vis spectroscopy; assay type: nucleic-acid assay
[13] = system: Nucleic Acid; experiment: Binding affinity to poly(dA).poly(dT) duplex DNA assessed as change in thermal melting temperature at compound to DNA ratio of 0.25 by UV-vis spectroscopy; assay type: nucleic-acid assay
[14] = system: Nucleic Acid; experiment: Binding affinity to poly(dA).poly(dT) duplex DNA assessed as change in thermal melting temperature at compound to DNA ratio of 0.5 by UV-vis spectroscopy; assay type: nucleic-acid assay
[15] = system: Nucleic Acid; experiment: Binding affinity to poly(dA).poly(dT) duplex DNA assessed as change in thermal melting temperature at compound to DNA ratio of 1 by UV-vis spectroscopy; assay type: nucleic-acid assay
[16] = system: Nucleic Acid; experiment: Binding affinity to pBS 117bp DNA by DnaseI footprinting assay; assay type: nucleic-acid assay
In short: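 Ligand and fragment were pre-incubated 15 min at 37 °C, then digested with DNase I at 0.001 unit/ml in 20 mM NaCl, 2 mM MgCl2, 2 mM MnCl2, pH 7.3. Products were resolved on a denaturing 8% polyacrylamide/8 M urea gel, with a G-track marker.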

[17] = target: T1, DNA topoisomerase 1 (Homo sapiens) (UniProt P11387); experiment: Inhibition of human topoisomerase 1-mediated DNA relaxation assessed as lack of nicking form by agarose gel electrophoresis
T1 sequence (whole entry): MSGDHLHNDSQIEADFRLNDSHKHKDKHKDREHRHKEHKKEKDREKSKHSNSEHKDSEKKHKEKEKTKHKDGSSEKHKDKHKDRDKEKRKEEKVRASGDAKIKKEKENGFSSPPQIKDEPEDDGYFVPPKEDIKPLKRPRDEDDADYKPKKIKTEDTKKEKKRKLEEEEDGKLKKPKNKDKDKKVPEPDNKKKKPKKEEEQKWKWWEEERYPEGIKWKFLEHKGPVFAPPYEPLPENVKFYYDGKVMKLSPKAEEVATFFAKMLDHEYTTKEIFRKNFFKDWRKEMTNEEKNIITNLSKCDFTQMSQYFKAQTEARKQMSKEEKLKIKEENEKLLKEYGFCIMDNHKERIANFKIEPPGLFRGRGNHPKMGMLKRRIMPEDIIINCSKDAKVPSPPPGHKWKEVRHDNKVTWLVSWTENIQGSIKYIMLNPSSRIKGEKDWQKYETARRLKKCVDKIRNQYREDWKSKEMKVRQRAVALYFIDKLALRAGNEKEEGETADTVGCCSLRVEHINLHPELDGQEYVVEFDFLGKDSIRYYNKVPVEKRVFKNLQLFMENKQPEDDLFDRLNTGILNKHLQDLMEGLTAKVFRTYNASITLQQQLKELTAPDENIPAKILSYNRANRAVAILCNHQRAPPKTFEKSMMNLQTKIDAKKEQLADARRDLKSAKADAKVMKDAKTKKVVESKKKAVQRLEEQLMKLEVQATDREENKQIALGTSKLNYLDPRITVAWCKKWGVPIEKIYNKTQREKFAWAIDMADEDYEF
In short: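 Supercoiled pUC19 (130 ng) was pre-incubated with compound at graded concentrations, or 20 or 50 µM in the cleavage assay. Human topoisomerase I (4 units) was then added for 45 min at 37 °C in 50 mM Tris pH 7.8, 50 mM KCl, 10 mM MgCl2, 1 mM DTT, 1 mM EDTA, 1 mM ATP. Camptothecin (20 µM) served as control. Samples ran on 1% agarose for 2 h at 120 V in TBE, with ethidium bromide either post-stained (relaxation) or included in the gel (cleavage).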

[18] = target: DNA topoisomerase 2-alpha (Homo sapiens) (UniProt P11388); experiment: Inhibition of human topoisomerase 2-mediated DNA relaxation assessed as double stranded break form by agarose gel electrophoresis
Chain of DNA topoisomerase 2-alpha (Homo sapiens) (P11388 whole entry): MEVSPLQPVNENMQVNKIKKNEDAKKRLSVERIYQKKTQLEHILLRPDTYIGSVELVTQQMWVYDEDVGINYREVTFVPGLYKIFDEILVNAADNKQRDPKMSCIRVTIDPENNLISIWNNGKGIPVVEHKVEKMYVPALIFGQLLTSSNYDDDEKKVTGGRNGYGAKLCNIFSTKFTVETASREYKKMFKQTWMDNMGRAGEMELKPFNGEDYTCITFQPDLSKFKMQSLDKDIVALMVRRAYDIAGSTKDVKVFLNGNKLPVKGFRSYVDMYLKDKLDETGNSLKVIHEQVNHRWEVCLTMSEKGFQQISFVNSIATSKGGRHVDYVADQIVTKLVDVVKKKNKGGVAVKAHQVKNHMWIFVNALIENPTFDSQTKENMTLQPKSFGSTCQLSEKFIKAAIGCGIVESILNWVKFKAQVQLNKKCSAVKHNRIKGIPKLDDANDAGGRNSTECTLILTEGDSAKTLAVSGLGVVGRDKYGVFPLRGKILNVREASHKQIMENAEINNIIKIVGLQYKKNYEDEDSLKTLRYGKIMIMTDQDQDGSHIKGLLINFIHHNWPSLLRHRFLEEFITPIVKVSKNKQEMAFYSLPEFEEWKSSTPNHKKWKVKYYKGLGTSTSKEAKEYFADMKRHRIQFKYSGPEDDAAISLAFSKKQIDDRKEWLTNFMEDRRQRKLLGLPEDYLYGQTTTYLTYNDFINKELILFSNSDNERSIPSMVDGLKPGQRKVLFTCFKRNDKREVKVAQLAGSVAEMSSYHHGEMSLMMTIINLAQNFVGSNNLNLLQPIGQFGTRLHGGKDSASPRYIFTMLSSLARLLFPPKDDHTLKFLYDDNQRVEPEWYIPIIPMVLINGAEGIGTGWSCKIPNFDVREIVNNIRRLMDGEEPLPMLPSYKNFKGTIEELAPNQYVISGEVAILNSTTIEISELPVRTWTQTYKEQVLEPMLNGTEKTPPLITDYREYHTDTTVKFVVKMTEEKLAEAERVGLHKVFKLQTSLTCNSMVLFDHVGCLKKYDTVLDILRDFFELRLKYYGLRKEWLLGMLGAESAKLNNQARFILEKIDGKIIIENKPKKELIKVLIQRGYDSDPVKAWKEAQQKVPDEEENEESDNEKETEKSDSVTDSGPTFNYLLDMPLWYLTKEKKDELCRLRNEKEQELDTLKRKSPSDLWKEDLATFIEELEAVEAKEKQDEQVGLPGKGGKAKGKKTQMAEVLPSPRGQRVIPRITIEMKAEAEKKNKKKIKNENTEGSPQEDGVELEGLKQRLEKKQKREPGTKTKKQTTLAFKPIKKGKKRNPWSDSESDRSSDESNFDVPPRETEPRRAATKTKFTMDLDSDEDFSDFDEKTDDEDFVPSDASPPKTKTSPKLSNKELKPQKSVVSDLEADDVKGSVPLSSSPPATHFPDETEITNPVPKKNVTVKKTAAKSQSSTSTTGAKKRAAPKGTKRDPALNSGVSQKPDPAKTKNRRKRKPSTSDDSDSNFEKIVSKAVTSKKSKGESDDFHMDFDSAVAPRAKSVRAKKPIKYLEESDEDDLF
In short: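 Supercoiled pUC19 (130 ng) with compound at 20 or 50 µM, or etoposide as control, was incubated with human topoisomerase II (4 units) for 45 min at 37 °C in cleavage buffer. The reaction was stopped with 0.25% SDS plus proteinase K for 30 min at 50 °C. DNA forms were separated on 1% agarose containing ethidium bromide in TBE.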

[19] = system: HT-29; experiment: Cell cycle arrest in human HT-29 cells at 25 uM after 24 hrs using PI staining by flow cytometry
[20] = system: Calf thymus DNA; experiment: Binding affinity to calf thymus DNA assessed as enhancement constant by fluorescence spectroscopy; assay type: nucleic-acid assay; conditions: Bos taurus
In short: (§4)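 Drug at a fixed 20 µM in 1 ml BPE buffer in a 10 mm quartz cuvette, titrated with CT-DNA at 10–200 µM base pairs. Excitation was set at each compound's own wavelength (276–319 nm). Constants came from Stern–Volmer plots of F0/F against CT-DNA concentration, with the slope taken as Ksv.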

[21] = system: HT-29; experiment: Cell cycle arrest in human HT-29 cells assessed as accumulation at G2/M phase after 24 hrs using PI staining by flow cytometry; assay type: functional, cell-based; in short: as §1
[22] = system: HT-29; experiment: Cell cycle arrest in human HT-29 cells assessed as reduction of cells in G1 phase after 24 hrs using PI staining by flow cytometry; assay type: functional, cell-based; in short: as §1
[23] = system: HT-29; experiment: Cell cycle arrest in human HT-29 cells assessed as accumulation at S phase at 25 uM after 24 hrs using PI staining by flow cytometry; assay type: functional; in short: as §1
[24] = system: OVCAR-3; experiment: Growth inhibition of human OVCAR-3 cells after 48 hrs by sulforhodamine B protein assay; assay type: functional; conditions: OVCAR-3, 48 h; in short: as §2
[25] = system: CAKI-1; experiment: Growth inhibition of human Caki1 cells after 48 hrs by sulforhodamine B protein assay; assay type: functional; conditions: CAKI-1, 48 h; in short: as §2
[26] = system: IGROV-1; experiment: Growth inhibition of human IGROV1 cells after 48 hrs by sulforhodamine B protein assay; assay type: functional; conditions: IGROV-1, 48 h; in short: as §2
[27] = system: Calf thymus DNA; experiment: Binding affinity to calf thymus DNA assessed as quenching constant by fluorescence spectroscopy; assay type: nucleic-acid assay; conditions: Bos taurus; in short: as §4
[28] = system: Calf thymus DNA; experiment: Binding affinity to calf thymus DNA assessed as negative dichroic signal at phosphate/drug ratio by circular dichroism spectra; assay type: nucleic-acid assay; conditions: Bos taurus
In short: (§5)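 Circular dichroism of drug at […] in 1 ml of 1 mM sodium cacodylate, pH 7.0, with or without CT-DNA at 10–200 µM. Phosphate/compound ratio ran from 0.4 to 8. The induced CD signal in the ligand absorption region was recorded.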

[29] = system: Calf thymus DNA; experiment: Binding affinity to calf thymus DNA assessed as positive dichroic signal at phosphate/drug ratio by circular dichroism spectra; assay type: nucleic-acid assay; conditions: Bos taurus; in short: as §5

| Compound | Activity [1] [%] | Activity [2] | GI50 ([3]; read-out: GI50) [nM] | GI50 ([3]; read-out: pGI50 (converted)) [nM] | GI50 ([4]; read-out: GI50) [nM] | GI50 ([4]; read-out: pGI50 (converted)) [nM] | GI50 [7] [nM] | ΔTm [8] [°C] | ΔTm [9] [°C] | ΔTm [10] [°C] | ΔTm [11] [°C] | ΔTm [12] [°C] | ΔTm [13] [°C] | ΔTm [14] [°C] | ΔTm [15] [°C] | Activity [16] | Activity [17] | Activity [18] | Activity [19] | Activity [21] | also measured |
| --- | --- | --- | --- | --- | --- | --- | --- | --- | --- | --- | --- | --- | --- | --- | --- | --- | --- | --- | --- | --- | --- |
| CN(C)CCNC(=O)c1cc2c3cc(Cl)ccc3[nH]c2c2ncccc12 | 37 | Active | 1100 | 1100 | 2330 | 2340 | 3200 | 1.5 | 7.4 | 7.3 | 11.7 | 6.1 | 14.7 | 18.9 | 24.9 | Active | Active | Active | Active |  | GI50 ([5]; read-out: GI50): 1340 nM; GI50 ([5]; read-out: pGI50 (converted)): 1350 nM; GI50 ([6]; read-out: GI50): 1470 nM; GI50 ([6]; read-out: pGI50 (converted)): 1480 nM |
| CN(C)CCCNC(=O)c1cc2c3cc(Cl)ccc3[nH]c2c2ncccc12 | 26.1 | Active |  |  |  |  | 9230 | 3 | 7.4 | 8.8 | 13.2 | 6.1 | 9.2 | 20.4 | 27.8 | Active | Active | Active | Active |  | Activity [20]: 4.84 ×10³ /M |
| CN(C)CCNC(=O)c1cc2c3ccccc3[nH]c2c2ncccc12 |  |  | 2130 | 2090 | 5270 | 5250 | 11500 | 0 | 3 | 2.9 | 7.3 | 2.9 | 11.8 | 14.5 | 18.9 | Active | Active | Active |  | Active | Activity [22]: Active; Activity [23]: 32.6%; GI50 ([24]; read-out: GI50): 25.4 nM; GI50 ([24]; read-out: pGI50 (converted)): 25.1 nM; GI50 ([25]; read-out: GI50): 515 nM; GI50 ([25]; read-out: pGI50 (converted)): 525 nM; GI50 ([26]; read-out: GI50): 1140 nM; GI50 ([26]; read-out: pGI50 (converted)): 1100 nM |
| CN(C)CCCNC(=O)c1cc2c3cc(Cl)ccc3[nH]c2c2ccncc12 |  |  |  |  |  |  | 2200 | 3.6 | 6.6 | 10.7 | 13.9 | 10.3 | 17.3 | 22.7 | 28.3 | Active |  |  |  | Active | KSV [27]: 9.95 ×10³ /M; Activity [28]: Active; Activity [29]: Active |
